High-throughput results from PubChem BioAssay.
MC4R antag cAMP = MC4R antagonists of cAMP signaling, primary screen, cell-based, TR-FRET, antagonist arm of biased-ligand search | MC4R-expressing cells, MTII-stimulated cAMP, LANCE TR-FRET | inhibition, % at 6.5 µM | AID 540295, 2011 | Melanocortin receptor 4 (Homo sapiens), P32245 | 360,000 compounds, 0.48% hits;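 active means inhibition above its plate's cutoff, the mean of tested wells on that plate plus 3 SD, cut at about 29% in these data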;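 further: 0% = Melanotan II alone and 100% = Melanotan II plus saturating MCL0020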
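Material – human MC4R-expressing U2OS cells · Repeats – no replicates · Detection – TR-FRET with Eu-cAMP and labeled anti-cAMP, 671 nm · Times – compound 30 min, challenge 1 h, detection 1 h · Compound – single nominal compound dose of 6.5 µM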
NR1D1 modulator = modulators of Rev-erb alpha DNA binding, primary screen, biochemical, FITC-DNA, fluorescence polarization, uHTS. Nuclear receptor subfamily 1 group D member 1 (Homo sapiens), P20393. Rev-erbα–FITC-DNA binding, 90 min. activity, % at 10 µM. 370,000 compounds, 0.79% hits;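 active means activity above about 14%, limit read from the data; passing the limit was not always enough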;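 further: 0% = DMSO wells with 35 nM protein and 100% = DMSO wells with 750 nM protein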
NTR1 agonist = agonists of human NTR1, primary screen, imaging, U2OS cells, beta-arrestin-GFP, high content | activation, % at 20 µM | Neurotensin receptor type 1 (Homo sapiens), P30989 | 330,000 compounds, 0.17% hits | NTR1-U2OS beta-arrestin-GFP spot imaging, agonist mode;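 active means activation at or above 40% of the spot to cytoplasm intensity ratio, with at least 20 cells analyzed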;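 further: 0% = DMSO without peptide and 100% = 100 nM NTR1 peptide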
PG9 binder = binders of HIV-1 gp120 antibody PG9, primary screen, biochemical, TR-FRET. AID 624416, 2012. TR-FRET gp120-PG9 antibody binding. inhibition, % at 6.7 µM. 360,000 compounds, 0.43% hits. HIV-1 gp120 / PG9 antibody interaction; in the data active means inhibition above about 8.5%
MC4R barr agon = MC4R agonists recruiting beta-arrestin, primary screen, cell-based, luminescence, agonist arm of biased-ligand search. Melanocortin receptor 4 (Homo sapiens), P32245. U2OS MC4R beta-arrestin complementation; percent of melanotan II response, DMSO zero. activation, % at 8.9 µM. 360,000 compounds, 0.98% hits. AID 540308, 2011;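 active means activation above a per-plate cutoff, the mean activation of sample wells on that plate plus 3 SD, cut at about 8% in these data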
MC4R barr conf = MC4R beta-arrestin agonists, retest, confirmation, cell-based, luminescence, U2OS; activation, % at 8.9 µM; shares compounds with MC4R barr agon; U2OS MC4R beta-arrestin recruitment; scaled DMSO 0%, Melanotan II 100%; 2,400 compounds, 31% hits; AID 602192, 2012;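 active means mean activation across replicates above the hit cutoff set in the earlier primary screen, cut at about 8% in these data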
MOR DOR agonist = agonists of MOR-DOR heterodimerization, counter-screen for MC4R biased agonist project, cell-based, luminescence | shares compounds with MC4R barr agon | U2OS PathHunter beta-arrestin, beta-gal luminescence; percent of deltorphin B response, DMSO zero | activation, % at 9.2 µM | 2,400 compounds, 5.8% hits | AID 602194, 2012;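 active means mean activation across replicates exceeds the hit threshold derived in the earlier primary screen, cut at about 18% in these data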;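 further: 100% = deltorphin B at 0.9 µM final and 0% = DMSO alone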
Target sequence (P35372 whole entry, looked up): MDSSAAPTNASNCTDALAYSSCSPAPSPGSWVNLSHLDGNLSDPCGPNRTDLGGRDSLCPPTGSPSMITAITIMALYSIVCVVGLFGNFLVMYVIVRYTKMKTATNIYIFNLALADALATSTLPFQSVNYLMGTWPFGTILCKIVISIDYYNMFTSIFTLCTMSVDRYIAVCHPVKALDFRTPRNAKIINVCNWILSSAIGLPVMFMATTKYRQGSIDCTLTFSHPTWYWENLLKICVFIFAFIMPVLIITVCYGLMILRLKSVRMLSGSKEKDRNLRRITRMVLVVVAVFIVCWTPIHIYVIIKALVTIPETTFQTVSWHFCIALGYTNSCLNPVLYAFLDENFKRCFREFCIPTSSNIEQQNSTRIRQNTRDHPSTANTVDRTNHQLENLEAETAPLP
Target sequence (P41143 whole entry, looked up): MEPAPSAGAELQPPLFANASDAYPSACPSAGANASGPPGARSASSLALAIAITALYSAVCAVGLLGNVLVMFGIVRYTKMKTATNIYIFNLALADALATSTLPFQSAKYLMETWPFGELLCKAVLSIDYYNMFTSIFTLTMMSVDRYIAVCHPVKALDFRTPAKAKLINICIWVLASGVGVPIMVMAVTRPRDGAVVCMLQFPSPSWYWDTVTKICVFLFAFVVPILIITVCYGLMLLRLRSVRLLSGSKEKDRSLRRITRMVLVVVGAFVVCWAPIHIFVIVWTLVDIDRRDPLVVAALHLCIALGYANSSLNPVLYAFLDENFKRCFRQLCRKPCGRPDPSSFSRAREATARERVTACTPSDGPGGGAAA
Numbers without * were called inactive; . = no result shown. Only some compounds are listed: those with a hit (about 2.5% of all), similar ones and a draw of the others.

SMILES | MC4R antag cAMP | NR1D1 modulator | NTR1 agonist | PG9 binder | MC4R barr agon | MC4R barr conf | MOR DOR agonist
O=C1[C@H](c2ccccc2)[C@@H](c2ccncc2)N1c1ccncc1 | . | 3.7 | . | 1.0 | . | . | .
COCCCN1C(=O)[C@H](CC(=O)NCC2CCCCC2)[C@]2(C(=O)OC)CCCCC=C12 | . | -5.2 | . | . | . | . | .
Cc1ccsc1C=Nn1c(-c2n[nH]c3c2CCC3)n[nH]c1=S | . | -4.0 | . | . | . | . | .
c1ccc(COc2ncnc3c2ncn3CCCN2CCN(Cc3cccc4ccccc34)CC2)cc1 | 13.0 | 3.8 | . | 0.0 | 19.9* | 10.0* | 7.2
CC1Cc2ccccc2N1C(=O)COC(=O)c1cccc(Br)c1 (stereo unspecified) | -1.4 | 0.0 | 0.1 | -0.7 | 1.7 | . | .
COc1ccc(OC)c(Nc2ncnc3ccccc23)c1 | 17.4 | -2.4 | -1.7 | -2.4 | -1.2 | . | .
COc1cc2c(-c3ccccc3O)nc3c(c(C)nn3-c3ccccc3)c2cc1OC | 4.2 | 10.2 | 3.9 | 2.1 | 11.4* | 2.6 | 19.8*
O=c1oc2cc(O)ccc2cc1S(=O)(=O)c1ccccc1 | 0.1 | -3.3 | -1.0 | 2.1 | 1.5 | . | .
Clc1ccc2c(c1)C(N1CCNCC1)Cc1ccccc1S2 (stereo unspecified) | -7.3 | . | 11.6 | . | 10.3* | 18.6* | 22.7*
O=C(Nc1cc(Cl)ccc1Cl)c1ccc(-c2ccccc2)cc1 | -6.8 | 1.0 | 2.7 | -1.9 | 9.8* | 5.3 | 8.5
O=C(COC(=O)c1cncc(Br)c1)NCc1ccc(Cl)cc1 | 6.3 | 15.5 | -0.6 | -1.7 | -0.4 | . | .
Cc1nc(-c2cccnc2)sc1C(=O)N/N=C/c1ccccc1Cl | -6.7 | -15.2 | 0.6 | 0.0 | 10.5* | -1.0 | 3.6
CCOC(=O)c1sc(N(Cc2ccccc2)C(=O)CCl)nc1C | 25.3 | -3.9 | 3.1 | -0.8 | 15.7* | 3.8 | 38.2*
CC(=O)c1ccc(NC(=O)COC(=O)c2ccccc2Nc2ccccc2)cc1 | 4.0 | 4.3 | 4.4 | 1.9 | 10.1* | 3.6 | 5.8
COC(=O)[C@H]1C[C@@]2(C)c3ccccc3N(C(=O)OC(C)(C)C)[C@H]2N1C(=O)OC(C)(C)C | . | -0.4 | . | . | . | . | .
CCCCNc1c(-c2ccc(OC)c(SC(C)CC)c2)nc2cc(C)ccn12 (stereo unspecified) | 23.0 | -6.0 | 5.5 | -0.4 | -1.9 | . | .
CCCCCOC(=O)Nc1ccc(S(=O)(=O)Nc2cccc([N+](=O)[O-])c2)cc1 | -3.1 | -2.1 | 6.3 | -1.8 | 13.6* | 9.7* | 7.5
Cc1cc(C)cc(NC(=O)Cc2ccc(-n3cccc3)cc2)c1 | 8.8 | -2.8 | -2.3 | -1.8 | 9.7* | 2.5 | 4.1
Cc1ccc(NC(=S)N/N=C/c2ccc(Cl)c([N+](=O)[O-])c2)cc1 | 28.0 | -0.6 | 7.7 | -2.3 | 20.8* | 4.7 | 2.5
N[C@H](C(=O)Nc1ccc(Cl)cc1C(=O)c1ccc[nH]1)c1ccccc1 | . | -3.3 | . | . | . | . | .
COC(=O)c1oc2ccc(Br)cc2c1NC(=O)CN1CCN(C)CC1 | 0.6 | -0.7 | -1.0 | 0.1 | -0.9 | . | .
O=C(Nc1nc2ccccc2n1CCOc1ccccc1)c1ccco1 | -5.5 | 1.0 | 3.0 | -1.4 | 1.6 | . | .
CCCC1CCC2(CC1)CCC2OC(=S)NCc1cccc(F)c1 (stereo unspecified) | . | 0.7 | . | . | . | . | .
O=C(CCCCCNc1nc(=S)[nH]c2ccccc12)NCCc1ccc(Cl)cc1 | 20.4 | -4.5 | 23.3 | -0.6 | 12.3* | 11.4* | 6.1
COc1ccc(C(=O)Nc2cccc(-c3cc4ccccc4oc3=O)c2)cc1[N+](=O)[O-] | -0.5 | -0.1 | . | -0.4 | 13.4* | 0.0 | 2.5
SMILES | MC4R antag cAMP | NR1D1 modulator | NTR1 agonist | PG9 binder | MC4R barr agon | MC4R barr conf | MOR DOR agonist
CCOC(=O)N1CCN(C(=O)C[C@H]2C[C@@]3(C(=O)OC)C(=C[C@H](C4CCCC4)O[C@@H]3C)N(Cc3cccc4ccccc34)C2=O)CC1 | . | -11.2 | . | . | . | . | .
COc1cccc(-c2cc(NC(C)=O)c3ncc(-c4ccc(OC)c(OC)c4)n3c2)c1 | 6.2 | 1.7 | . | -2.6 | 16.7* | 10.6* | 2.7
Brc1csc(/C=N/Nc2nc3ccccc3s2)c1 | 15.1 | 0.1 | 23.9 | -0.2 | 0.8 | . | .
CCCCNC(=O)NCCCN1CCN(c2ccc(F)cc2)CC1 | . | 2.4 | . | . | . | . | .
C#CCn1c2ccccc2c2nc3ccccc3nc21 | -1.6 | 3.8 | -1.6 | -0.7 | 10.7* | -0.3 | 4.9
COc1ccccc1N1CCN(c2ccc3cc(S(=O)(=O)N4CCCCC4)ccc3n2)CC1 | 10.7 | -8.0 | 1.8 | -4.3 | -2.5 | . | .
Cc1cccn2c(=O)c3cc(C(=O)NC4CCCC4)c(=N)n(CCc4ccccc4)c3nc12 | 0.7 | -1.3 | 32.3 | 1.3 | 1.8 | . | .
COc1cccc(CNC(=O)CN2CCCc3ccccc32)c1 | . | 1.1 | . | . | . | . | .
O=C(NCc1ccc(F)cc1)C1CCCN(S(=O)(=O)c2cccc3nonc23)C1 (stereo unspecified) | 4.8 | 1.8 | -0.3 | 0.1 | 2.0 | . | .
COc1ccc(-c2cc(NC=O)c3ncc(-c4cnn(C)c4)n3c2)cc1 | -1.8 | 6.7 | . | -0.2 | 14.5* | 9.6* | 1.2
Nc1nc(-c2cc(O)ccc2[N+](=O)[O-])cc(-c2ccccc2)c1[N+](=O)[O-] | -16.6 | -2.6 | 9.4 | 1.9 | 11.1* | 1.1 | 3.5
O=C(Nc1ccc(F)cc1F)c1csc(-c2ccncc2)n1 | 20.1 | 1.2 | -0.4 | 0.9 | 1.6 | . | .
Cc1ccc2nc(Nc3ccc4[nH]c(=O)[nH]c4c3)c(-n3nc(C)cc3C)nc2c1 | -4.5 | -2.7 | 35.1 | 0.4 | 34.2* | 28.6* | 1.6
CCn1cc(C(=O)NC(C)C23CC4CC(CC(C4)C2)C3)cn1 (stereo unspecified) | 23.8 | -3.3 | 0.3 | 0.2 | 0.4 | . | .
COc1cc(NS(=O)(=O)c2ccc(NC(=S)NC(=O)c3sc4ccccc4c3Cl)cc2)ncn1 | -1.3 | 0.1 | . | 6.2 | 14.7* | 18.9* | 1.0
O=C(Nc1ccccc1)Nc1nnc(CSCc2ccccc2Cl)s1 | 3.4 | 2.0 | 11.4 | -1.0 | 11.2* | 2.8 | 4.3
O=C(Nc1ccc(Br)cc1)c1ccc(CSC2=NCCS2)cc1 | 1.3 | 9.8 | 0.1 | 2.3 | 28.8* | 3.0 | 12.6
